Values after ≈ are worked out from the molar mass of the structure shown.
Tests used:
Escherichia coli [1] = test: In vitro antibacterial activity against gram negative Escherichia coli KNK 437; type: functional
Procedure, shortened: (§1)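 Agar dilution MIC determination following the National Committee for Clinical Laboratory Standards recommendations.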

Mus musculus [2] = test: In vivo efficacy against Pseudomonas aeruginosa 5007 in mouse protection test […]; type: functional
Procedure, shortened: (§2)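 Mouse protection model: mice infected intravenously with 100-fold LD50 of the organism. Compound given by subcutaneous injection or oral gavage at 1 and 5 h after infection, over a dose range. Deaths tracked for 7 days post-inoculation. ED50 is the dose giving 50% survival of treated mice over the trial.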

Staphylococcus aureus [3] = test: In vivo efficacy against Staphylococcus aureus NCTC 10649M in mouse protection test after p.o. administration.; type: functional; procedure, shortened: as §2
Mus musculus [4] = test: In vivo efficacy against Streptococcus pneumoniae ATCC 6303 in mouse protection test after administration by oral gavage.; type: functional; procedure, shortened: as §2
Escherichia coli [5] = test: In vivo efficacy against Escherichia coli JUHL in mouse protection test after p.o. administration.; type: functional; procedure, shortened: as §2
Staphylococcus aureus [6] = test: In vitro antibacterial activity against gram-positive Staphylococcus aureus NCTC 10649M; type: functional; procedure, shortened: as §1
Pseudomonas aeruginosa [7] = test: In vivo efficacy against Pseudomonas aeruginosa 5007 in mouse protection test after subcutaneous administration; type: functional; settings: Pseudomonas aeruginosa, sc; read-out: ED50; procedure, shortened: as §2
Enterococcus faecium = test: In vitro antibacterial activity against gram-positive Enterococcus faecium ATCC 8043; type: functional; procedure, shortened: as §1
Staphylococcus aureus [8] = test: In vivo efficacy against Staphylococcus aureus NCTC 10649M in mouse; type: functional; settings: Staphylococcus aureus; read-out: ED50; procedure, shortened: as §2
Escherichia coli [9] = test: In vivo efficacy against Escherichia coli JUHL in mouse protection test after subcutaneous administration; type: functional; procedure, shortened: as §2
Streptococcus pyogenes = test: In vitro antibacterial activity against gram positive Streptococcus pyogenes 930; type: functional; procedure, shortened: as §1
Pseudomonas aeruginosa [10] = test: In vitro antibacterial activity against gram negative P. aeruginosa DPHP 5263; type: functional; procedure, shortened: as §1
Pseudomonas aeruginosa [11] = test: In vitro antibacterial activity against Gram-negative Pseudomonas aeruginosa 5007; type: functional; procedure, shortened: as §1
Burkholderia cepacia [12] = test: In vitro antibacterial activity against gram negative Pseudomonas cepacia 2961; type: functional; procedure, shortened: as §1
Streptococcus pneumoniae = test: In vivo efficacy against Streptococcus pneumoniae ATCC 6303 in mouse protection test after s.c. administration.; type: functional; procedure, shortened: as §2
Staphylococcus aureus [13] = test: In vitro antibacterial activity against gram-positive Staphylococcus aureus 1775; type: functional; procedure, shortened: as §1
Mus musculus [14] = test: In vivo antibacterial activity (dose protecting 50% mice)against Gram-positive S aureus NCTC 10649M after subcutaneous administration.; type: functional; settings: sc; procedure, shortened: as §2
Mus musculus [15] = test: In vivo efficacy against Streptococcus pneumoniae ATCC 6303 in mouse protection test after administration by oral gavage; type: functional; procedure, shortened: as §2
Mus musculus [16] = test: In vivo efficacy against Escherichia coli JUHL in mouse protection test after administration by oral gavage; type: functional; procedure, shortened: as §2
Pseudomonas aeruginosa [17] = test: In vivo efficacy against Pseudomonas aeruginosa 5007 in mouse protection test after administration by oral gavage; type: functional; procedure, shortened: as §2
Burkholderia cepacia [18] = test: In vitro antibacterial activity against gram negative P. cepacia 2961
Burkholderia cepacia [19] = test: In vitro antibacterial activity against Pseudomonas cepacia 2961 a ciprofloxacin resistant strain; type: functional
Procedure, shortened: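 MIC by agar dilution following National Committee for Clinical Laboratory Standards recommendations. P. cepacia 2961 is a ciprofloxacin-resistant strain; S. pyogenes 930 is erythromycin-resistant.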

Mus musculus [20] = test: In vivo efficacy against Streptococcus pneumoniae ATCC 6303 after administration by oral gavage; type: functional; procedure, shortened: as §2
Mus musculus [21] = test: In vivo efficacy against Streptococcus pneumoniae ATCC 6303 after subcutaneous administration; type: functional; settings: sc; procedure, shortened: as §2
Mus musculus [22] = test: IIn vivo efficacy against Escherichia coli JUHL in mouse protection test after administration by oral gavage.; type: functional; procedure, shortened: as §2
Mus musculus [23] = test: IIn vivo efficacy against Streptococcus pneumoniae ATCC 6303 in mouse protection test after oral administration by oral gavage
Mus musculus [24] = test: InIn vivo efficacy against Escherichia coli JUHL in mouse protection test after administration by oral gavage; type: functional; procedure, shortened: as §2
Mus musculus [25] = test: In vivo efficacy against Escherichia coli JUHL in mouse protection test after by oral gavage; type: functional; procedure, shortened: as §2
Escherichia coli [26] = test: In vitro antibacterial activity against Escherichia coli KNK 437 a ciprofloxacin less sensitive strain; type: functional; procedure, shortened: as §1
Mus musculus [27] = test: In vivo efficacy against Escherichia coli JUHL in mouse protection test after administration by oral gavage.; type: functional; procedure, shortened: as §2
[28] = Staphylococcus aureus, po, read-out: ED50
[29] = Escherichia coli, sc, read-out: ED50
[30] = Streptococcus pneumoniae, sc, read-out: ED50
[31] = Escherichia coli, read-out: MIC
[32] = Staphylococcus aureus, NCTC 10649, read-out: MIC
[33] = Enterococcus faecium, ATCC 8043, read-out: MIC
[34] = Burkholderia cepacia, read-out: MIC
[35] = Pseudomonas aeruginosa, DPHP 5263, read-out: MIC
[36] = Staphylococcus aureus, read-out: MIC
[37] = Streptococcus pyogenes, read-out: MIC
[38] = Pseudomonas aeruginosa, read-out: MIC

SMILES	ED50 (Staphylococcus aureus [3]; [28]) [mg/kg]	ED50 (Pseudomonas aeruginosa [7]) [mg/kg]	ED50 (Staphylococcus aureus [8]) [mg/kg]	ED50 (Escherichia coli [9]; [29]) [mg/kg]	MIC (Escherichia coli [1]; [31]) [µg/mL]	MIC (Staphylococcus aureus [6]; [32]) [µg/mL]	MIC (Enterococcus faecium; [33]) [µg/mL]	MIC (Burkholderia cepacia [12]; [34]) [µg/mL]	MIC (Pseudomonas aeruginosa [10]; [35]) [µg/mL]	MIC (Staphylococcus aureus [13]; [36]) [µg/mL]	MIC (Streptococcus pyogenes; [37]) [µg/mL]	MIC (Pseudomonas aeruginosa [11]; [38]) [µg/mL]	further results
CN[C@@H]1CN(c2c(F)cn3c(=O)c(C(=O)O)cc(C4CC4)c3c2C)C[C@H]1C (stereo in doubt; 3v)	6.3	16.1	1.6	2.8	–	–	–	–	–	–	–	–	MIC (Escherichia coli [1]): 0.2 µg/mL (≈ 0.536 µM); ED50 (Mus musculus [2]): > 50 mg/kg; ED50 (Mus musculus [4]): 13 mg/kg; ED50 (Escherichia coli [5]; Escherichia coli, po, read-out: ED50): 9.1 mg/kg; MIC (Staphylococcus aureus [6]): 0.02 µg/mL (≈ 0.0536 µM); MIC (Enterococcus faecium): 0.2 µg/mL (≈ 0.536 µM); MIC (Streptococcus pyogenes): 0.2 µg/mL (≈ 0.536 µM); MIC (Pseudomonas aeruginosa [10]): 12.5 µg/mL (≈ 33.5 µM); MIC (Pseudomonas aeruginosa [11]): 0.39 µg/mL (≈ 1.04 µM); MIC (Burkholderia cepacia [12]): 1.56 µg/mL (≈ 4.18 µM); ED50 (Streptococcus pneumoniae; [30]): 5 mg/kg; MIC (Staphylococcus aureus [13]): 1.56 µg/mL (≈ 4.18 µM)
Cc1c(N2C[C@@H]3CCN[C@@H]3C2)c(F)cn2c(=O)c(C(=O)O)cc(C3CC3)c12 (stereo in doubt; 3gg)	–	6.4	5	0.4	0.2 (≈ 0.538 µM)	0.02 (≈ 0.0538 µM)	0.05 (≈ 0.135 µM)	1.56 (≈ 4.2 µM)	–	–	–	–	ED50 (Mus musculus [14]): 0.7 mg/kg; ED50 (Mus musculus [15]): 7.6 mg/kg; ED50 (Mus musculus [16]): 2.5 mg/kg; ED50 (Pseudomonas aeruginosa [17]): 39.1 mg/kg; MIC (Staphylococcus aureus [13]): 0.39 µg/mL (≈ 1.05 µM)
Cc1c(N2CCC3(CCCC3N)C2)c(F)cn2c(=O)c(C(=O)O)cc(C3CC3)c12 (stereo unspecified)	–	–	–	–	0.2 (≈ 0.501 µM)	0.05 (≈ 0.125 µM)	0.1 (≈ 0.25 µM)	–	6.2 (≈ 15.5 µM)	0.78 (≈ 1.95 µM)	–	–	MIC (Burkholderia cepacia [18]): 0.78 µg/mL (≈ 1.95 µM); MIC (Burkholderia cepacia [19]): 3.1 µg/mL (≈ 7.76 µM)
Cc1c(N2CC[C@H](N)C2)c(F)cn2c(=O)c(C(=O)O)cc(C3CC3)c12 (stereo in doubt; 3i) [ABT-719]	3	0.5	0.8	0.3	0.02 (≈ 0.0579 µM)	0.02 (≈ 0.0579 µM)	0.02 (≈ 0.0579 µM)	0.39 (≈ 1.13 µM)	–	0.78 (≈ 2.26 µM)	–	–	ED50 (Mus musculus [2]): 2.9 mg/kg; ED50 (Mus musculus [20]): 10 mg/kg; ED50 (Mus musculus [21]): 2.6 mg/kg; ED50 (Mus musculus [22]): 8.3 mg/kg
Cc1c(N2CC[C@H](C)[C@H](N)C2)c(F)cn2c(=O)c(C(=O)O)cc(C3CC3)c12 (stereo in doubt; 3ss)	–	–	3.3	–	0.39 (≈ 1.04 µM)	0.05 (≈ 0.134 µM)	0.2 (≈ 0.536 µM)	1.56 (≈ 4.18 µM)	12.5 (≈ 33.5 µM)	1.56 (≈ 4.18 µM)	0.1 (≈ 0.268 µM)	0.78 (≈ 2.09 µM)	ED50 (Staphylococcus aureus [3]): 0.8 mg/kg; ED50 (Escherichia coli [5]): 1.4 mg/kg; ED50 (Escherichia coli [9]): 0.6 mg/kg; ED50 (Streptococcus pneumoniae): 1 mg/kg; ED50 (Mus musculus [23]): 2 mg/kg
Cc1c(N2CC[C@H](C)[C@@H](N)C2)c(F)cn2c(=O)c(C(=O)O)cc(C3CC3)c12	1.9	–	0.5	1.7	0.39 (≈ 1.04 µM)	0.01 (≈ 0.0268 µM)	0.05 (≈ 0.134 µM)	3.1 (≈ 8.3 µM)	–	0.39 (≈ 1.04 µM)	0.02 (≈ 0.0536 µM)	0.39 (≈ 1.04 µM)	ED50 (Mus musculus [24]): 2.3 mg/kg
COCCN[C@H]1CCN(c2c(F)cn3c(=O)c(C(=O)O)cc(C4CC4)c3c2C)C1	18.1	–	6.1	2.5	0.39 (≈ 0.967 µM)	0.05 (≈ 0.124 µM)	0.39 (≈ 0.967 µM)	0.78 (≈ 1.93 µM)	12.5 (≈ 31 µM)	1.56 (≈ 3.87 µM)	0.39 (≈ 0.967 µM)	1.56 (≈ 3.87 µM)	ED50 (Mus musculus [25]): > 10 mg/kg
Cc1c(N2C[C@H]3CNC[C@H]3C2)c(F)cn2c(=O)c(C(=O)O)cc(C3CC3)c12	12.5	6.4	1.2	0.7	–	0.05 (≈ 0.135 µM)	0.1 (≈ 0.269 µM)	3.1 (≈ 8.35 µM)	6.2 (≈ 16.7 µM)	6.2 (≈ 16.7 µM)	0.1 (≈ 0.269 µM)	0.2 (≈ 0.538 µM)	ED50 (Mus musculus [15]): 25.2 mg/kg; ED50 (Pseudomonas aeruginosa [17]; Pseudomonas aeruginosa, po, read-out: ED50): 58.7 mg/kg; MIC (Escherichia coli [26]): 0.2 µg/mL (≈ 0.538 µM); ED50 (Mus musculus [27]): 5 mg/kg; ED50 (Streptococcus pneumoniae; [30]): 1.3 mg/kg
